Assay results reported in ChEMBL document CHEMBL1759952, “Synthesis and anticancer activities of some novel 2-(benzo[d]thiazol-2-yl)-8-substituted-2H-pyrazolo[4,3-c]quinolin-3(5H)-ones” (Eur J Med Chem, 2011).
Converted amounts (≈) assume the structure as drawn.

Tests used:
[1] = system: MDA-MB-435; experiment: Cytotoxicity against human MDA-MB-435 cells for 72 hrs by MTT assay; assay type: functional, cell-based; details: MDA-MB-435, 72 h
Method in brief: (§1)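 Cells kept in RPMI 1640 with 10% fetal bovine serum, 2 mM glutamine, 100 U/mL penicillin and streptomycin, at 37 °C under 5% CO₂. Compounds were dissolved in DMSO and diluted with water to 1 mg/mL, then incubated with cells for 72 h. Growth was read by MTT, with doxorubicin as positive control. IC₅₀ is the concentration giving 50% growth inhibition, in triplicate.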

[2] = system: SF-295; experiment: Cytotoxicity against human SF295 cells for 72 hrs by MTT assay; assay type: functional, cell-based; details: SF-295, 72 h; method in brief: as §1
[3] = system: HL-60; experiment: Cytotoxicity against human HL60 cells for 72 hrs by MTT assay; assay type: functional, cell-based; details: HL-60, 72 h; method in brief: as §1
[4] = system: HCT-8; experiment: Cytotoxicity against human HCT8 cells for 72 hrs by MTT assay; assay type: functional, cell-based; details: HCT-8, 72 h; method in brief: as §1
[5] = Toxicity against mouse erythrocytes assessed as hemolysis after 30 mins by spectrometric analysis; assay type: cell-based, Erythrocyte
Method in brief: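 Used a 2% mouse erythrocyte suspension in 0.85% NaCl with 10 mM CaCl₂. Compounds (DMSO stock diluted in water) were tested across a graded range, 30 min at room temperature, then centrifuged. Released hemoglobin in the supernatant was read at 540 nm. DMSO was the negative control and 1% Triton X-100 the positive control. EC₅₀ = effective concentration.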

Compound | IC50 [1] [µg/mL] | IC50 [2] [µg/mL] | IC50 [3] [µg/mL] | IC50 [4] [µg/mL] | EC50 at 30 min [5] [µg/mL]
COc1ccc2[nH]cc3c(=O)n(-c4nc5ccccc5s4)nc-3c2c1 | > 5 | > 5 | > 5 | > 5 | > 250
COc1cccc2c1C(=O)c1c(O)c3c(c(O)c1C2=O)C[C@@](O)(C(=O)CO)C[C@@H]3O[C@H]1C[C@H](N)[C@H](O)[C@H](C)O1 [DOXORUBICIN] | 0.69 (≈ 1.27 µM) | – | 0.03 (≈ 0.0552 µM) | 0.06 (≈ 0.11 µM) | –
Cc1ccc2[nH]cc3c(=O)n(-c4nc5ccccc5s4)nc-3c2c1 | 2.3 (≈ 6.92 µM) | 4.5 (≈ 13.5 µM) | > 5 | 4.1 (≈ 12.3 µM) | > 250
O=c1c2c[nH]c3ccc(F)cc3c-2nn1-c1nc2ccccc2s1 | > 5 | > 5 | > 5 | > 5 | > 250
O=c1c2c[nH]c3ccc(Cl)cc3c-2nn1-c1nc2ccccc2s1 | > 5 | > 5 | > 5 | > 5 | > 250
O=c1c2c[nH]c3ccc(Br)cc3c-2nn1-c1nc2ccccc2s1 | 1.6 (≈ 4.03 µM) | 4.1 (≈ 10.3 µM) | 3 (≈ 7.55 µM) | > 5 | > 250
O=c1c2c[nH]c3ccc([N+](=O)[O-])cc3c-2nn1-c1nc2ccccc2s1 | > 5 | > 5 | > 5 | > 5 | > 250
O=c1c2c[nH]c3ccccc3c-2nn1-c1nc2ccccc2s1 | > 5 | > 5 | > 5 | > 5 | > 250
